From PubChem
In the library only some 3.6% were active in any assay of this set; here they are far more common.
SENP1 inh – SENP1 (human) catalytic domain inhibition; inhibition, % at 10 µM; AID 624204; recombinant SENP1 catalytic domain, CyPet-SUMO1-YPet FRET cleavage; actives 0.21% (n = 360,000); Q9P0U3;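 active means inhibition at least 30% at 10 µM, raw YFP signal under a set limit, fluorescence ratio 0.5 to 1.5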
Target sequence (Q9P0U3 419-644 limits assumed): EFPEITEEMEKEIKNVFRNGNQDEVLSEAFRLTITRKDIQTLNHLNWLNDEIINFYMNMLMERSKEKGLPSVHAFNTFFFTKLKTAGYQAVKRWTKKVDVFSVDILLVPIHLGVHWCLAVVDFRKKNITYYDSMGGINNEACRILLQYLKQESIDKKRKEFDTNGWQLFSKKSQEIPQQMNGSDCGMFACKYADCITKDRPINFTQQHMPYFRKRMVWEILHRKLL
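Assay system: hSENP1 catalytic domain, recombinant. Amount: SENP1 enzyme, 20 pM final. Schedule: 50 min reaction, RT, dark. Technique: FRET, CFP and YFP emission. Control set: no-enzyme wells low, DMSO-plus-enzyme wells high control.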
NadD block – inhibitors of Staphylococcus aureus NadD; purified NadD enzyme, colorimetric absorbance read-out; AID 602399; inhibition, % at 20 µM; actives 0.78% (n = 360,000); in the data active means inhibition above about 26%
UCH37 inh – blocks the human deubiquitinase UCH37; AID 588478; inhibition, % (no concentration beside the values); actives 0.33% (n = 330,000); purified proteasome/UCH37, Ub-AMC cleavage fluorescence; Q9Y5K5;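 active means mean inhibition over replicate wells above about 20%, limit read from the data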
Target sequence (Q9Y5K5 whole entry, looked up): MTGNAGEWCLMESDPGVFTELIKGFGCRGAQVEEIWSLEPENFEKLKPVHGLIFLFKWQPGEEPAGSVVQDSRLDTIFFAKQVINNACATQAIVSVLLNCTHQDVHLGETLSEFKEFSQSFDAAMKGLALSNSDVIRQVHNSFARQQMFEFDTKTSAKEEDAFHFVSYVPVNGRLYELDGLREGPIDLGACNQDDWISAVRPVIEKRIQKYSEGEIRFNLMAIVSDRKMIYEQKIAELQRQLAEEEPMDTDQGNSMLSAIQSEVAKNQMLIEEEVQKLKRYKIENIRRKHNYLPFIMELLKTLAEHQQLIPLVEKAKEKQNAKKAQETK
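Schedule: 30 min plus 25 min, room temperature / Material: human UCH37 within purified proteasomes / Technique: AMC fluorescence intensity at 355/460 nm / Buffer or medium: pH 7.4 Tris-HCl (50 mM) with ovalbumin, ATP-MgCl2, DTT / Controls: wells without proteasome as full block, compound-free enzyme plus substrate as uninhibited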
ATG4B inhibitor – ATG4B (human) cysteine protease inhibition | actives 0.51% (n = 340,000) | Q9Y4P1 | ATG4B cleavage of LC3-PLA2, NBD-HPC fluorescence, 1 h | inhibition, % at 8.33 µM; in the data active means inhibition above about 40%
NR3A LBD binder – modulates the human NR3A ligand-binding domain; NR3A LBD differential scanning fluorimetry, Tm shift; 0% = protein alone, 100% = glycine-bound protein; actives 2.5% (n = 340,000); Tm shift relative to glycine control, % at 25 µM; AID 1259313;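 active means melting temperature shift of at least 10% of the positive control shift, at one fixed dose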
NadD conf – NadD (S. aureus) inhibition, single concentration confirmation; actives 13% (n = 2,000); purified S. aureus NadD, colorimetric enzyme assay; inhibition, % at 20 µM; shares compounds with NadD block; in the data active means inhibition mostly above about 42%, no sharp cut-off; inactive means mostly below about 42%
Of the large screens only hits and unclear results are named; the others gave an inactive call (follow-up assays come after a bar, where shown).

COc1cc2c(cc1NC(=O)c1cc(-c3ccncc3)nc3ccccc13)oc1ccccc12	NadD block 48 | NadD conf inactive
Cc1cc2oc(=O)cc(CN3CCc4ccccc43)c2cc1Cl	NadD block 32.2 | NadD conf inactive
CC(=O)Nc1cc(C(=O)OCC(=O)c2ccccc2)ccc1C	none
CC(=NNC(=O)c1cccc(Cl)c1)C1C(=O)c2ccccc2C1=O	none (no result: SENP1 inh, NadD block, ATG4B inhibitor, NR3A LBD binder)
O=C(N/N=C/c1coc2ccccc2c1=O)c1cn(-c2ccccc2)nc1-c1ccc(F)cc1	NadD block 34 (no result: UCH37 inh) | NadD conf inactive
CC(C)(C)OC(=O)NCc1ccc(NC(=O)c2nc[nH]c2C(=O)NCCN(CCNC(=O)c2[nH]cnc2C(=O)Nc2ccc(CNC(=O)OC(C)(C)C)cc2)CCNC(=O)c2[nH]cnc2C(=O)Nc2ccc(CNC(=O)OC(C)(C)C)cc2)cc1	NadD block 42.7, NR3A LBD binder 10.6 | NadD conf inactive
C=CCc1c(C)nc(-c2ccccc2)nc1NN=C(C)c1ccccc1	none (no result: SENP1 inh, NadD block, ATG4B inhibitor, NR3A LBD binder)
O=C(/C=C/c1ccco1)NC(=S)Nc1cccc([N+](=O)[O-])c1	NadD block 39.2 | NadD conf inactive
Cc1ccc([N+](=O)[O-])cc1S(=O)(=O)Nc1cccc(-c2ccc(N3CCOCC3)nn2)c1	none (no result: NR3A LBD binder)
N#Cc1ccccc1Cn1cc(/C=N/Nc2ccc([N+](=O)[O-])cn2)c2ccccc21	NadD block 31.7 (no result: UCH37 inh) | NadD conf inactive
CCOC(=O)Cc1cc(-c2ccc(OC)cc2)nc2ccc3ccccc3c12	none
Cc1ccc(-c2cc(C(=O)N/N=C/c3ccc([N+](=O)[O-])o3)c3ccccc3n2)o1	NadD block 32 (no result: UCH37 inh) | NadD conf inactive
COc1cc(C2C(C(=O)c3ccc(C)o3)=C(O)C(=O)N2c2cc(C)on2)cc(OC)c1OC (configuration not stated)	none
CC(C)(C)OC(=O)NCc1ccc(CNC(=O)c2ncn(Cc3ccccc3)c2C(=O)NCc2ccc(CNC(=O)OC(C)(C)C)cc2)cc1	none
Cc1cc(C(=O)NN=Cc2c(C)[nH]c3ccccc23)n[nH]1	none (no result: SENP1 inh, NadD block, ATG4B inhibitor, NR3A LBD binder)
COc1ccccc1/C=C\C(=O)NCC(=O)NN=C(C)c1cccc([N+](=O)[O-])c1	none (no result: SENP1 inh, NadD block, ATG4B inhibitor, NR3A LBD binder)
CCOc1ccccc1NC(=O)C(OC(=O)c1ccc(NC(=O)CC#N)cc1)c1ccccc1 (configuration not stated)	NadD block 28.0 | NadD conf inactive
O=C(Cc1cccc2ccccc12)N/N=C/c1ccc2cccc(O)c2n1	NadD block 29.7 (no result: UCH37 inh) | NadD conf inactive
CC(=NNC(=O)c1ccncc1)c1ccc(NC(=O)c2ccc(Cl)cc2)cc1	none (no result: SENP1 inh, NadD block, ATG4B inhibitor, NR3A LBD binder)
CCOC(=O)NN=Cc1ccc([N+](=O)[O-])s1	none (no result: SENP1 inh, NadD block, ATG4B inhibitor, NR3A LBD binder)
Cc1ccc(Oc2ccc3c(c2)C(=O)N(c2ccc(S(=O)(=O)Nc4nccs4)cc2)C3=O)cc1	NadD block 44.4 | NadD conf inactive
Cc1cc2oc(C(=O)Nc3ccc(S(=O)(=O)Nc4nccs4)cc3)cc(=O)c2cc1Cl	NadD block 64.5, NR3A LBD binder 17.4 | NadD conf inactive
O=c1nccc(NN=Cc2ccccc2O)[nH]1	none (no result: SENP1 inh, NadD block, ATG4B inhibitor, NR3A LBD binder)
Cc1ccc(NS(=O)(=O)c2ccc3c(c2)C(=O)c2ccccc2C3=O)c(C)c1	none
Cc1cc(C(=O)O)ccc1-c1ccc(/C=C2\SC(=O)N(CC(=O)Nc3ccc4c(c3)OCO4)C2=O)o1	NadD block 48 (no result: UCH37 inh, ATG4B inhibitor, NR3A LBD binder) | NadD conf inactive
O=C(COCC(=O)NN=Cc1ccc(F)cc1)NN=Cc1ccc(F)cc1	none (no result: SENP1 inh, NadD block, ATG4B inhibitor, NR3A LBD binder)
O=C(O)c1cccc(NC(=S)NC(=O)c2ccc(-c3ccc(Cl)cc3)o2)c1	NadD block 37.5 | NadD conf inactive
O=c1c2c3c(sc2ncn1N=Cc1cccnc1)CCCC3	none (no result: SENP1 inh, NadD block, ATG4B inhibitor, NR3A LBD binder)
CNC(=S)NN=Cc1cn(CCOc2ccccc2OC)c2ccccc12	none (no result: SENP1 inh, NadD block, ATG4B inhibitor, NR3A LBD binder)
CC(C)(C)OC(=O)NCc1ccc(NC(=O)c2nc[nH]c2C(=O)NCCCCCCNC(=O)c2[nH]cnc2C(=O)Nc2ccc(CNC(=O)OC(C)(C)C)cc2)cc1	NadD block 39.5 | NadD conf inactive
O=C(O)c1ccc(-n2c(=O)c3ccccc3c3ccccc3c2=O)cc1	none
Cc1ccc(NN=C(C#N)C(=O)c2ccsc2)cc1	none (no result: SENP1 inh, NadD block, ATG4B inhibitor, NR3A LBD binder)
COc1ccc(C(O)(C(=O)NNc2ccc(C)cc2)c2cccs2)cc1 (configuration not stated)	none
Nc1cc2nc[nH]c2cc1N	NadD block 39 | NadD conf inactive
COc1ccc(/C=C2/SC(=O)N(CCC(=O)Nc3ccc(S(=O)(=O)Nc4nccs4)cc3)C2=O)cc1	NadD block 69 (no result: UCH37 inh) | NadD conf 49
Cc1c(NC(=O)C(C)C)cccc1-c1nc2ncccc2o1	none
Cc1c(NC(=O)c2cccc(-c3cc4ccccc4oc3=O)c2)cccc1-c1nc2ncccc2o1	NadD block 48 | NadD conf inactive
Nc1nc2c(Br)ccc(Br)c2cc1C(=O)NCc1cccc2ccccc12	NadD block 41 (no result: UCH37 inh, ATG4B inhibitor, NR3A LBD binder) | NadD conf inactive
O=C(N/N=C/c1ccc([N+](=O)[O-])o1)c1cc(-c2ccc(-c3ccccc3)cc2)nc2ccccc12	NadD block 70 (no result: UCH37 inh) | NadD conf inactive
CC1=CC(C)(C)n2c(O)c(C3=NC(=S)NC3=O)c3cc(OC(=O)c4cccc5ccccc45)cc1c32	NadD block 55.5 | NadD conf inactive
COc1ccc(Cl)cc1C(=O)NNC(=S)NC(=O)c1cc(-c2ccccc2)nc2ccccc12	NadD block 61 | NadD conf inactive
COc1cc(/C=C/c2ccc3cccc(O)c3n2)c(Br)cc1O	NadD block 27.7 (no result: UCH37 inh, ATG4B inhibitor, NR3A LBD binder) | NadD conf inactive
COc1ccc(C(=O)NN=C(C)CC(=O)Nc2ccc3ccccc3c2)c(OC)c1	none (no result: SENP1 inh, NadD block, ATG4B inhibitor, NR3A LBD binder)
Cc1ccc(-n2c(=O)c3cc4c(=O)n(-c5ccc(C)c(C)c5)c(=O)c4c(C(=O)c4ccc(C(=O)O)cc4)c3c2=O)cc1C	NadD block 33.9 | NadD conf inactive
Cc1c([N+](=O)[O-])cc(S(=O)(=O)Nc2ccc(-c3ccc(N4CCCC4)nn3)cc2)cc1[N+](=O)[O-]	NadD block 57 | NadD conf inactive
COc1ccc(C(C)=NOCC(=O)N=Nc2c(O)[nH]c3ccc(Br)cc23)cc1	none (no result: SENP1 inh, NadD block, ATG4B inhibitor, NR3A LBD binder)
CCc1nnc(NN=Cc2ccc(O)c(OC)c2)n1N	none (no result: SENP1 inh, NadD block, ATG4B inhibitor, NR3A LBD binder)
CCCOc1ccc(C(=O)NNC(=S)NC(=O)c2cc(-c3ccc(Cl)cc3)nc3ccccc23)cc1	NadD block 79, NR3A LBD binder 14 | NadD conf inactive
COc1cc(C(=O)NCC(=O)NN=Cc2ccco2)cc(OC)c1OC	none (no result: SENP1 inh, NadD block, ATG4B inhibitor, NR3A LBD binder)
Cc1ccc(OCC(=O)N2CCN(S(=O)(=O)c3ccc(Cl)cc3)CC2)c([N+](=O)[O-])n1	none
O=C(NN=Cc1ccc(O)c(O)c1)c1ccc(CSc2cccc3cccnc23)cc1	none (no result: SENP1 inh, NadD block, ATG4B inhibitor, NR3A LBD binder)
Cc1ccc(C)c2nc3sc(C(=O)N4CCCc5ccccc54)c(N)c3cc12	NadD block 32.4 | NadD conf inactive
